Measurements from ChEMBL document CHEMBL1129545, “Synthesis and evaluation of the antiproliferative effects of 1-O-hexadecyl-2-O-methyl-3-O-(2'-acetamido-2'-deoxy-beta-D- glucopyranosyl)-sn-glycerol and 1-O-hexadecyl-2-O-methyl-3-0- (2'-amino-2'-deoxy-beta-D-glucopyranosyl)-sn-glycerol on epithelial cancer cell growth” (J Med Chem, 1996).

Assays:
Format in all cases: functional, cell-based
OVCAR-3 [1] = test: Inhibitory activity against OVCAR-3 epithelial Cancer cell line at the concentration 0-30 uM for 48 hr; details: Homo sapiens, OVCAR-3, 48 h
How it was run: (§1)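 OVCAR-3 ovarian adenocarcinoma cells in RPMI 1640 with 20% FBS and 10 μg/mL insulin, in 24-well plates. At log phase, medium was replaced with drug-containing medium (0–30 μM, serial dilution of ethanol stocks) for 48 h. Increase in cell number was counted on a Coulter counter relative to drug-free wells, and IC50 was taken as 50% inhibition.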

MCF7 = test: Inhibitory activity against MCF-7 epithelial Cancer cell line at the concentration 0-30 uM for 48 hr; details: Homo sapiens, MCF7, 48 h
How it was run: (§2)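 Human lines from frozen ATCC stocks: A549 in Ham's F-12, T84 in 1:1 F-12/DMEM, MCF-7 and A427 in DMEM, with 10% FBS. Log-phase cells in 24-well plates had medium replaced with drug-containing medium (0–30 μM, serial dilution of ethanol stocks) for 48 h. Coulter counts of cell increase as percent of drug-free controls; IC50 for 50% inhibition; means of eight determinations.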

A549 = test: Inhibitory activity against A549 epithelial Cancer cell line at the concentration 0-30 uM for 48 hr; details: Homo sapiens, A549, 48 h; how it was run: as §2
A-427 = test: Inhibitory activity against A427 epithelial Cancer cell line at the concentration 0-30 uM for 48 hr; details: Homo sapiens, A-427, 48 h; how it was run: as §2
T84 = test: Inhibitory activity against T84 epithelial Cancer cell line at the concentration 0-30 uM for 48 hr; details: Homo sapiens, T84, 48 h; how it was run: as §2
OVCAR-3 [2] = test: Inhibitory activity against OVCAR-3 cell growth; details: Homo sapiens; how it was run: as §1

SMILES	IC50 (OVCAR-3 [1]) [µM]	IC50 (MCF7) [µM]	IC50 (A549) [µM]	IC50 (A-427) [µM]	IC50 (T84) [µM]	IC50 (OVCAR-3 [2]) [µM]
CCCCCCCCCCCCCCCCOC[C@H](CO[C@H]1O[C@@H](CO)[C@H](O)[C@@H](O)[C@@H]1N)OC	4	6.5	8.3	7	12.2	–
CCCCCCCCCCCCCCCCOC[C@H](CO[C@H]1O[C@@H](CO)[C@H](O)[C@@H](O)[C@@H]1NC(C)=O)OC	12	17	9	24.5	> 30	–
CCCCCCCCCCCCCCCCOP(=O)([O-])OCC[N+](C)(C)C [MILTEFOSINE]	–	–	–	–	–	> 30
